Converted amounts (≈) assume the structure as drawn. The source made the active and inactive calls. The rule behind the calls is not given here.
Assays:
[1] = system: Candida tropicalis; experiment: Antimicrobial activity against Candida tropicalis after 48 hrs by 80% endpoint M27-A2 method; type: functional
[2] = system: Candida parapsilosis; experiment: Antimicrobial activity against Candida parapsilosis after 24 hrs by M27-A3 method; type: functional; settings: Lodderomyces parapsilosis
[3] = system: Candida albicans; experiment: Antimicrobial activity against Candida albicans after 24 hrs by M27-A3 method; type: functional
[4] = system: Candida parapsilosis; experiment: Antimicrobial activity against Candida parapsilosis after 48 hrs by broth microdilution method; type: functional; settings: Lodderomyces parapsilosis
[5] = system: Clavispora lusitaniae; experiment: Antimicrobial activity against Candida lusitaniae after 48 hrs by 50% endpoint M27-A2 method; type: functional
[6] = system: Candida albicans; experiment: Antimicrobial activity against Candida albicans isolate R at 25 ug/ml grown on Muller-Hinton agar medium after 24 hrs by disk diffusion method; type: functional
How it was run: (§1)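 Disk diffusion on 90-mm RPMI 1640 with 2% glucose agar or on Mueller-Hinton agar. Plates were swabbed in three directions with a yeast suspension of 1–5 × 10^6 cells/ml. Paper disks (6 mm) held 1, 5 or 25 µg drug. Zone diameters were read at 24 and 48 h; values are means of two experiments.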

[7] = system: Candida albicans; experiment: Antimicrobial activity against Candida albicans isolate S at 25 ug/ml grown on Muller-Hinton agar medium after 48 hrs by disk diffusion method; type: functional; how it was run: as §1
[8] = system: Clavispora lusitaniae; experiment: Antimicrobial activity against Candida lusitaniae after 48 hrs by Etest; type: functional
[9] = system: Candida albicans; experiment: Antimicrobial activity against Candida albicans isolate S infected in NMRI mouse assessed as decrease in kidney bacterial burden at 6 mg/kg, ip measured on day 4; type: functional, organism-based; parameters: dose 6 mg/kg
[10] = system: Candida albicans; experiment: Antimicrobial activity against Candida albicans isolate R after 48 hrs by EUCAST microdilution method; type: functional
How it was run: (§2)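 EUCAST broth microdilution, plates read spectrophotometrically at 490 nm. MIC is the lowest dilution giving 50% growth inhibition. C. krusei […] control included in each run.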

[11] = system: Pichia kudriavzevii; experiment: Antimicrobial activity against Candida krusei after 48 hrs by NCCLS microdilution method; type: functional
[12] = system: Candida albicans; experiment: Antimicrobial activity against Candida albicans isolate R at 1 ug/ml grown on Muller-Hinton agar medium after 48 hrs by disk diffusion method; type: functional; how it was run: as §1
[13] = system: Candida albicans; experiment: Antimicrobial activity against Candida albicans isolate S obtained from blood culture of patient 4 days after admission by EUCAST microdilution method; type: functional; settings: 96 h; how it was run: as §2
[14] = system: Clavispora lusitaniae; experiment: Antimicrobial activity against Candida lusitaniae after 48 hrs
[15] = system: Candida albicans; experiment: Antimicrobial activity against Candida albicans isolate S at 1 ug/ml grown on Muller-Hinton agar medium after 48 hrs by disk diffusion method; type: functional; how it was run: as §1
[16] = system: Candida albicans; experiment: Antimicrobial activity against Candida albicans isolate R at 1 ug/ml grown on RPMI 1640 medium after 48 hrs by disk diffusion method; type: functional; how it was run: as §1
[17] = system: Candida parapsilosis; experiment: Antimicrobial activity against Candida parapsilosis after 48 hrs by M27-A method; settings: Lodderomyces parapsilosis
[18] = system: Candida albicans; experiment: Antimicrobial activity against Candida albicans isolate R at 5 ug/ml grown on Muller-Hinton agar medium after 24 hrs by disk diffusion method; type: functional; how it was run: as §1
[19] = system: Nakaseomyces glabratus; experiment: Antimicrobial activity against Candida glabrata after 48 hrs by broth microdilution method; type: functional
[20] = system: Candida albicans; experiment: Antimicrobial activity against Candida albicans after 48 hrs by 80% endpoint M27-A2 method; type: functional
[21] = system: Pichia kudriavzevii; experiment: Antimicrobial activity against Candida krusei after 24 hrs by M27-A3 method; type: functional
[22] = system: Candida albicans; experiment: Antimicrobial activity against Candida albicans after 48 hrs by NCCLS microdilution method; type: functional
[23] = system: Candida tropicalis; experiment: Antimicrobial activity against Candida tropicalis after 48 hrs by Etest; type: functional
[24] = system: Candida tropicalis; experiment: Antimicrobial activity against Candida tropicalis after 48 hrs by 50% endpoint M27-A2 method; type: functional
[25] = system: Pichia kudriavzevii; experiment: Antimicrobial activity against Candida krusei after 48 hrs by broth microdilution method; type: functional
[26] = system: Meyerozyma guilliermondii; experiment: Antimicrobial activity against Candida guilliermondii after 48 hrs by M27-A method
[27] = system: Candida albicans; experiment: Antimicrobial activity against Candida albicans isolate S at 1 ug/ml grown on RPMI 1640 medium after 48 hrs by disk diffusion method; type: functional; how it was run: as §1
[28] = system: Candida albicans; experiment: Antimicrobial activity against Candida albicans isolate R at 1 ug/ml grown on Muller-Hinton agar medium after 24 hrs by disk diffusion method; type: functional; how it was run: as §1
[29] = system: Debaryomyces hansenii; experiment: Antimicrobial activity against Candida famata after 24 hrs by M27-A3 method; type: functional
[30] = system: Candida albicans; experiment: Antimicrobial activity against Candida albicans isolate R at 5 ug/ml grown on RPMI 1640 medium after 24 hrs by disk diffusion method; type: functional; how it was run: as §1
[31] = system: Candida albicans; experiment: Antimicrobial activity against Candida albicans obtained from urine of patient 29 days after admission by EUCAST microdilution method; type: functional; settings: 696 h; how it was run: as §2
[32] = system: Candida albicans; experiment: Antimicrobial activity against Candida albicans isolate R at 25 ug/ml grown on Muller-Hinton agar medium after 48 hrs by disk diffusion method; type: functional; how it was run: as §1
[33] = system: Pichia kudriavzevii; experiment: Antimicrobial activity against Candida krusei after 48 hrs by 50% endpoint M27-A2 method; type: functional
[34] = system: Candida albicans; experiment: Antimicrobial activity against Candida albicans isolate R after 24 hrs by microdilution method; type: functional
How it was run: (§3)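 Broth microdilution in microtiter plates, read spectrophotometrically at 490 nm. MIC taken as the lowest drug dilution giving 50% growth inhibition. C. krusei […] run as control in each run. Read at 24 h and 48 h; trailing growth noted at 48 h.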

[35] = system: Candida albicans; experiment: Antimicrobial activity against Candida albicans after 48 hrs by Etest; type: functional
[36] = system: Candida albicans; experiment: Antimicrobial activity against Candida albicans isolate C at 1 ug/ml after 48 hrs by agar dilution method; type: functional, organism-based
How it was run: (§4)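 Agar dilution on Sabouraud agar with caspofungin at 0, 0.5, 1 and 2 per ml. Isolates were subcultured 2 days on CHROMagar. Suspensions of 1×10^6 to 5×10^6 CFU/ml in sterile water were diluted 1,500-fold, and approximately 3 to 15 cells were spread per agar surface. Growth or no growth was scored, with repeated testing.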

[37] = system: Candida albicans; experiment: Antimicrobial activity against Candida albicans isolate C after 48 hrs by microdilution method; type: functional; how it was run: as §3
[38] = system: Candida albicans; experiment: Antimicrobial activity against Candida albicans isolate S at 5 ug/ml grown on RPMI 1640 medium after 48 hrs by disk diffusion method; type: functional; how it was run: as §1
[39] = system: Meyerozyma guilliermondii; experiment: Antimicrobial activity against Candida guilliermondii after 48 hrs by Etest; type: functional
[40] = system: Candida albicans; experiment: Antimicrobial activity against Candida albicans isolate R at 1 ug/ml grown on RPMI 1640 medium after 24 hrs by disk diffusion method; type: functional; how it was run: as §1
[41] = system: Candida albicans; experiment: Antimicrobial activity against Candida albicans isolate C at 2 ug/ml after 48 hrs by agar dilution method; type: functional, organism-based; how it was run: as §4
[42] = system: Kluyveromyces marxianus; experiment: Antimicrobial activity against Candida kefyr after 48 hrs by 50% endpoint M27-A2 method; type: functional
[43] = system: Meyerozyma guilliermondii; experiment: Antimicrobial activity against Candida guilliermondii after 48 hrs by NCCLS microdilution method; type: functional
[44] = system: Candida albicans; experiment: Antimicrobial activity against Candida albicans isolate R at 25 ug/ml grown on RPMI 1640 medium after 24 hrs by disk diffusion method; type: functional; how it was run: as §1
[45] = system: Candida albicans; experiment: Antimicrobial activity against Candida albicans isolate C after 24 hrs by microdilution method; type: functional; how it was run: as §3
[46] = system: Meyerozyma guilliermondii; experiment: Antimicrobial activity against Candida guilliermondii after 48 hrs by 80% endpoint M27-A method
[47] = system: Candida parapsilosis; experiment: Antimicrobial activity against Candida parapsilosis after 48 hrs by Etest; type: functional; settings: Lodderomyces parapsilosis

Molecule `CC[C@H](C)C[C@H](C)CCCCCCCCC(=O)N[C@H]1C[C@@H](O)[C@@H](NCCN)NC(=O)[C@@H]2[C@@H](O)CCN2C(=O)[C@H]([C@H](O)CCN)NC(=O)[C@H]([C@H](O)[C@@H](O)c2ccc(O)cc2)NC(=O)[C@@H]2C[C@@H](O)CN2C(=O)[C@H]([C@@H](C)O)NC1=O` [CASPOFUNGIN] has an MIC90 [1] of 0.5 µg/mL (≈ 0.457 µM), an MIC90 [2] of 1 µg/mL (≈ 0.915 µM) and an MIC90 [3] of 0.06 µg/mL (≈ 0.0549 µM). For the same molecule, the MIC90 [4] was 2 µg/mL (≈ 1.83 µM), the MIC90 [5] was 2 µg/mL (≈ 1.83 µM) and the “inhibition zone (IZ)” value [6] was 13.4 mm. The “inhibition zone (IZ)” value [7] was 24.9 mm, the MIC90 [8] was 2 µg/mL (≈ 1.83 µM) and the Activity [9] was “Active”. For the same molecule, the MIC [10] was 1 µg/mL (≈ 0.915 µM), the MIC90 [11] was 1 µg/mL (≈ 0.915 µM) and the “inhibition zone (IZ)” value [12] was 6.1 mm. For the same molecule, the MIC [13] was 0.25 µg/mL (≈ 0.229 µM), the MIC90 [14] was 1 µg/mL (≈ 0.915 µM) and the “inhibition zone (IZ)” value [15] was 12.5 mm. The “inhibition zone (IZ)” value [16] was 6.2 mm, the MIC90 [17] was 4 µg/mL (≈ 3.66 µM) and the “inhibition zone (IZ)” value [18] was 8.8 mm. It also gave an MIC90 [19] of 0.5 µg/mL (≈ 0.457 µM), an MIC90 [20] of 0.5 µg/mL (≈ 0.457 µM) and an MIC90 [21] of 0.25 µg/mL (≈ 0.229 µM). The MIC90 [22] was 0.5 µg/mL (≈ 0.457 µM), the MIC90 [23] was 0.5 µg/mL (≈ 0.457 µM) and the MIC90 [24] was 1 µg/mL (≈ 0.915 µM). The MIC90 [25] was 2 µg/mL (≈ 1.83 µM), the MIC90 [26] was > 8 µg/mL and the “inhibition zone (IZ)” value [27] was 10.5 mm. For the same molecule, the “inhibition zone (IZ)” value [28] was 6.1 mm, the MIC90 [29] was 1 µg/mL (≈ 0.915 µM) and the “inhibition zone (IZ)” value [30] was 8.6 mm. For the same molecule, the MIC [31] was 0.25 µg/mL (≈ 0.229 µM), the “inhibition zone (IZ)” value [32] was 12.7 mm and the MIC90 [33] was 2 µg/mL (≈ 1.83 µM). For the same molecule, the MIC [34] was 1 µg/mL (≈ 0.915 µM), the MIC90 [35] was 0.25 µg/mL (≈ 0.229 µM) and the “growth inhibition (GI)” value [36] was “Active”. For the same molecule, the MIC [37] was ≤ 0.06 µg/mL, the “inhibition zone (IZ)” value [38] was 21 mm and the MIC90 [39] was > 8 µg/mL. The “inhibition zone (IZ)” value [40] was 6.2 mm, the “growth inhibition (GI)” value [41] was “Active” and the MIC90 [42] was 1 µg/mL (≈ 0.915 µM). The MIC90 [43] was > 16 µg/mL, the “inhibition zone (IZ)” value [44] was 12.4 mm and the MIC [45] was ≤ 0.06 µg/mL. The MIC90 [46] was 1 µg/mL (≈ 0.915 µM) and the MIC90 [47] was 2 µg/mL (≈ 1.83 µM).

From ChEMBL document CHEMBL1629654, “Breakthrough Aspergillus fumigatus and Candida albicans double infection during caspofungin treatment: laboratory characteristics and implication for susceptibility testing” (2009)
